Experimental data of several laboratories.

COc1ncccc1-c1cnn2ccc(N3CCN(C(=O)OC(C)C)CC3)nc12 — bioavailability (mouse, plasma; oral, 10 mg/kg): ~100%
NS(=O)(=O)c1ccc(Cc2c(-c3cccc(-c4ccccc4)c3)nn(-c3nc(C(=O)O)cs3)c2C2CC2)cc1 — bioavailability (male CD-1 mouse, plasma; oral, 50 mg/kg): ~50%
C[C@]12CC[C@H](n3ccnc3)CC1=CC[C@@H]1[C@@H]2CC[C@]2(C)C(n3cnc4ccccc43)=CC[C@@H]12.Cl — AUC(0-t) (male CD-1 mouse, plasma; intravenous, 1 mg/kg): 2.04 µg·h/mL
CSc1sc(C)cc1-c1nsc(=O)o1 — half-life (chemical stability; culture medium): 110 min
CCN(CC)CCCC[C@H](NC(=O)[C@H](CC(C)C)NC(=O)[C@H](C)NC(=O)[C@H](Cc1ccccc1)NC(=O)c1ccc(C(C)(C)C)cc1)C(=O)N[C@@H](CO)C(=O)OC — bioavailability (male Swiss mouse, plasma; intraperitoneal, 10 mg/kg): 25%
Cc1cc(-c2nsc(=O)o2)c(S(C)(=O)=O)s1 — half-life (chemical stability; culture medium): 13.5 min
CCC[C@@](N)(CO)CCc1ccc(OCCCCCC(C)C)cc1 — AUC(0-t) (mouse, plasma; intravenous, 5 mg/kg): 714 nM·h
O=C(NC1CCCCC1)Oc1ccc2ccccc2c1 — half-life (metabolic stability; male Wistar rat, liver S9; 1 µM, pH 7.4): 5 min
Cc1cc(C)nc(Nc2ncc(C(=O)NCCc3c(C)[nH]c4ccccc34)cn2)c1 — half-life (metabolic stability; rat, liver microsomes; 1 µM): 3.8 min
O=C(NC1CCCCC1)Oc1ccc(-c2ccccc2)cc1 — half-life (metabolic stability; male Wistar rat, liver S9; 1 µM, pH 7.4): 19 min
O=C(Nc1nccs1)C(c1cc(F)ccc1O)N1Cc2ccc(-c3ccc(N4CCNCC4)cc3)cc2C1=O (centres unmarked) — bioavailability (mouse, plasma; oral, 20 mg/kg): 3%
